ChEMBL document CHEMBL5137084 (J Med Chem, 2022)
Activity calls are given as the source filed them. The rule behind the calls is not given here.

Experiments:
[1] = Metabolic stability of the compound in carboxylesterase 1 knockout mouse brain assessed as parent compound remaining at 10 uM measured after 1 hr in by UPLC analysis; type: ADME, tissue-based
Method in brief: (§1)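 Plasma, or liver or brain homogenised 10-fold in 0.1 M potassium phosphate buffer, from CES1−/− mice. Spiked with 10 μM prodrug (final) and shaken at 37 °C for 1 h, in triplicate. Samples at 0 and 1 h were quenched with three volumes of acetonitrile containing losartan. Intact prodrug was measured by UHPLC-orbitrap MS and expressed as % remaining, mean ± SE.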

[2] = Prodrug conversion in carboxylesterase 1 knockout C57BL/6 mouse brain assessed as increase in 2,6-Dimethoxy-4-(4-phenyl-5-thiophen-2-yl-1H-imidazol-2-yl)phenol release at 16.62 mg/kg, po administered as single dose measured after 2 hrs by LC-MS/MS analysis; type: ADME, organism-based; conditions: in vivo
[3] = Prodrug conversion in carboxylesterase 1 knockout C57BL/6 mouse brain assessed as AUC of 2,6-Dimethoxy-4-(4-phenyl-5-thiophen-2-yl-1H-imidazol-2-yl)phenol at 16.62 mg/kg, po administered as single dose measured upto 8 hrs by LC-MS/MS analysis; type: ADME, organism-based; design: dose 16.62 mg/kg, time < 8 hrs, route po; conditions: in vivo
[4] = Prodrug conversion in carboxylesterase 1 knockout C57BL/6 mouse plasma assessed as AUC of 2,6-Dimethoxy-4-(4-phenyl-5-thiophen-2-yl-1H-imidazol-2-yl)phenol at 16.62 mg/kg, po administered as single dose measured upto 8 hrs by LC-MS/MS analysis; type: ADME, organism-based; design: time < 8 hrs, dose 16.62 mg/kg, route po; conditions: in vivo
[5] = Tmax in carboxylesterase 1 knockout C57BL/6 mouse plasma at 16.62 mg/kg, po administered as single dose measured upto 8 hrs by LC-MS/MS analysis; type: ADME, organism-based
[6] = Prodrug conversion in carboxylesterase 1 knockout C57BL/6 mouse plasma assessed as increase in 2,6-Dimethoxy-4-(4-phenyl-5-thiophen-2-yl-1H-imidazol-2-yl)phenol release at 16.62 mg/kg, po administered as single dose measured after 2 hrs by LC-MS/MS analysis; type: ADME, organism-based; conditions: in vivo
[7] = Metabolic stability of the compound in carboxylesterase 1 knockout mouse liver assessed as parent compound remaining at 10 uM measured after 1 hr in by UPLC analysis; type: ADME, tissue-based; method in brief: as §1
Mus musculus = assay: Antiinflammatory activity against GFAP-EGFP transgenic mouse model assessed as as inhibition of GFP-labeled extracellular vesicle release at 3 to 10 mg/kg, po pretreated with compound for 30 mins followed by IL-1beta injection measured after 4 hrs; type: functional, organism-based; conditions: dose 3-10 mg/kg
Method in brief: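 Euthanized 4 h later. Platelet-free plasma was prepared and GFP+ EVs were captured on anti-GFP antibody-coupled magnetic beads and counted by particle tracking, blinded. Mean ± SEM, one-way ANOVA with Tukey.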

[8] = Stability in carboxylesterase 1 knockout C57BL/6 mouse plasma assessed as intact compound level at 16.62 mg/kg, po administered as single dose measured upto 8 hrs by LC-MS/MS analysis; type: ADME, organism-based; conditions: read-out: Stability
[9] = Half life in carboxylesterase 1 knockout C57BL/6 mouse plasma at 16.62 mg/kg, po administered as single dose measured upto 8 hrs by LC-MS/MS analysis; type: ADME, organism-based
[10] = Ratio of prodrug conversion in carboxylesterase 1 knockout C57BL/6 mouse brain to plasma assessed as 2,6-Dimethoxy-4-(4-phenyl-5-thiophen-2-yl-1H-imidazol-2-yl)phenol release at 16.62 mg/kg, po administered as single dose measured after 2 hrs by LC-MS/MS analysis; type: ADME, organism-based
[11] = Metabolic stability of the compound in carboxylesterase 1 knockout mouse plasma assessed as parent compound remaining at 10 uM measured after 1 hr in by UPLC analysis; type: ADME, cell-free; method in brief: as §1
[12] = Tmax in carboxylesterase 1 knockout C57BL/6 mouse brain at 16.62 mg/kg, po administered as single dose measured upto 8 hrs by LC-MS/MS analysis; type: ADME, organism-based
[13] = Prodrug conversion in carboxylesterase 1 knockout C57BL/6 mouse brain assessed as Cmax of 2,6-Dimethoxy-4-(4-phenyl-5-thiophen-2-yl-1H-imidazol-2-yl)phenol at 16.62 mg/kg, po administered as single dose measured upto 8 hrs by LC-MS/MS analysis; type: ADME, organism-based; design: dose 16.62 mg/kg, time < 8 hrs, route po; conditions: in vivo
[14] = Protein binding in mouse plasma assessed as free fraction at 3 to 10 mg/kg, po by ultrafiltration assay; type: ADME, organism-based; conditions: dose 3-10 mg/kg
[15] = Stability in carboxylesterase 1 knockout C57BL/6 mouse brain assessed as intact compound level at 16.62 mg/kg, po administered as single dose measured upto 8 hrs by LC-MS/MS analysis; type: ADME, organism-based; conditions: read-out: Stability
[16] = Half life in carboxylesterase 1 knockout C57BL/6 mouse brain at 16.62 mg/kg, po administered as single dose measured upto 8 hrs by LC-MS/MS analysis; type: ADME, organism-based
[17] = Prodrug conversion in carboxylesterase 1 knockout C57BL/6 mouse plasma assessed as Cmax of 2,6-Dimethoxy-4-(4-phenyl-5-thiophen-2-yl-1H-imidazol-2-yl)phenol at 16.62 mg/kg, po administered as single dose measured upto 8 hrs by LC-MS/MS analysis; type: ADME, organism-based; design: time < 8 hrs, dose 16.62 mg/kg, route po; conditions: in vivo

SMILES: CCC1CC(N2CCCCC2)CC(CC)N1C(=O)Oc1c(OC)cc(-c2nc(-c3ccccc3)c(-c3cccs3)[nH]2)cc1OC (stereo not drawn)
- Stability [1]: 100%
- Drug metabolism [2]: 61.5 nM
- AUC [3]: 247 pmol·h/g
- AUC [4]: 1047 pmol·h/g
- Tmax [5]: 2 h
- Drug metabolism [6]: 189.3 nM
- Stability [7]: 100%
- Activity (Mus musculus): Active
- concentration at 8 h [8]: 283 nM
- half-life [9]: 2.7 h
- BPR [10]: 0.24
- Stability [11]: 92%
- Tmax [12]: 2 h
- Cmax [13]: 69 pmol·h/g
- fraction unbound [14]: 0.9
- concentration at 8 h [15]: 35.2 nM
- half-life [16]: 1.8 h
- Cmax [17]: 190 pmol·h/g
